Assay results: ChEMBL document CHEMBL2384938, “Discovery of a New Class of Potent MMP Inhibitors by Structure-Based Optimization of the Arylsulfonamide Scaffold” (ACS Med Chem Lett, 2013)

What was measured:
[1] = target: T1, Matrilysin (Homo sapiens, UniProt P09237); assay: Inhibition of MMP7 (unknown origin)-mediated Mca-Pro-Leu-Gly-Leu-Dpa-Ala-Arg-NH2 by fluorimetric assay
T1 sequence (P09237 whole entry): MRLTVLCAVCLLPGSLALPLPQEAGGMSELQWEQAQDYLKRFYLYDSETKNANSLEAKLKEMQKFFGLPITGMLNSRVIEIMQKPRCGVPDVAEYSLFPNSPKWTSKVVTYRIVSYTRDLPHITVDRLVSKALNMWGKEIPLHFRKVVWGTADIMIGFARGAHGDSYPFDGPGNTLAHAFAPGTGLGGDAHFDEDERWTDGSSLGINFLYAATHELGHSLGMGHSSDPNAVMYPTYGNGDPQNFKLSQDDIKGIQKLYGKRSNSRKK
How it was run: (§1)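 Activity read fluorimetrically; values reported as inhibition constants (Ki). The same assay format was used for each of MMP-1, -7, -8 and -13.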

[2] = target: T2, Interstitial collagenase (Homo sapiens, UniProt P03956); assay: Inhibition of MMP1 (unknown origin)-mediated Mca-Pro-Leu-Gly-Leu-Dpa-Ala-Arg-NH2 by fluorimetric assay; how it was run: as §1
T2 sequence (P03956 whole entry): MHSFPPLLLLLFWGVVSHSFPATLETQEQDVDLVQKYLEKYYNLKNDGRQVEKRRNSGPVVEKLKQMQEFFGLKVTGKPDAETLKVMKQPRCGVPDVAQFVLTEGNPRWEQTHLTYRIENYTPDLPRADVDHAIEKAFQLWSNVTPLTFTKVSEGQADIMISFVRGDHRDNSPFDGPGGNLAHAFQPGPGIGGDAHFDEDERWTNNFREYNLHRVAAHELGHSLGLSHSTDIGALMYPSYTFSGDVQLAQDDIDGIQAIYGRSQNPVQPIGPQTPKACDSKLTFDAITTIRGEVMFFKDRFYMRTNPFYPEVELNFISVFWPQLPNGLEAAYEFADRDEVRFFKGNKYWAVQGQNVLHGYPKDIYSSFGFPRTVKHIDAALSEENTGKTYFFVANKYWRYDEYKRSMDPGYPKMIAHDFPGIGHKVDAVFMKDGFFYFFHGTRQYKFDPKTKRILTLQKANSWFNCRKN

[3] = target: Collagenase 3 (Homo sapiens, UniProt P45452); assay: Inhibition of MMP13 (unknown origin)-mediated Mca-Pro-Leu-Gly-Leu-Dpa-Ala-Arg-NH2 by fluorimetric assay; how it was run: as §1
[4] = target: Macrophage metalloelastase (Homo sapiens, UniProt P39900); assay: Inhibition of MMP12 (unknown origin)-mediated Mca-Pro-Leu-Gly-Leu-Dpa-Ala-Arg-NH2 by fluorimetric assay
[5] = target: Neutrophil collagenase (Homo sapiens, UniProt P22894); assay: Inhibition of MMP8 (unknown origin)-mediated Mca-Pro-Leu-Gly-Leu-Dpa-Ala-Arg-NH2 by fluorimetric assay; how it was run: as §1
Chain of Neutrophil collagenase (P22894 whole entry): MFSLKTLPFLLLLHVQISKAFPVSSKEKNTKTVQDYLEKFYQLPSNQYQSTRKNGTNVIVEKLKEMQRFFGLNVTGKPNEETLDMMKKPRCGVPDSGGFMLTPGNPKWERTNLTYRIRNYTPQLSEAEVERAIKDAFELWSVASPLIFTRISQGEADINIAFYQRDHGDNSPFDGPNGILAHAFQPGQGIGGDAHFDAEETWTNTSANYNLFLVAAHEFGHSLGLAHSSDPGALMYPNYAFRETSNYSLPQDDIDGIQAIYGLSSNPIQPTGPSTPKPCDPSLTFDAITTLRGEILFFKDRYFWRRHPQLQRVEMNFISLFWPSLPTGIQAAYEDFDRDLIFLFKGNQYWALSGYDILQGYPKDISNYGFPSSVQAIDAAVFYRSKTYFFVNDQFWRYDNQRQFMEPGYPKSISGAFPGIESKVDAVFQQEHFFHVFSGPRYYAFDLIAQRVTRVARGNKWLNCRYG

Chain of Macrophage metalloelastase (P39900 whole entry): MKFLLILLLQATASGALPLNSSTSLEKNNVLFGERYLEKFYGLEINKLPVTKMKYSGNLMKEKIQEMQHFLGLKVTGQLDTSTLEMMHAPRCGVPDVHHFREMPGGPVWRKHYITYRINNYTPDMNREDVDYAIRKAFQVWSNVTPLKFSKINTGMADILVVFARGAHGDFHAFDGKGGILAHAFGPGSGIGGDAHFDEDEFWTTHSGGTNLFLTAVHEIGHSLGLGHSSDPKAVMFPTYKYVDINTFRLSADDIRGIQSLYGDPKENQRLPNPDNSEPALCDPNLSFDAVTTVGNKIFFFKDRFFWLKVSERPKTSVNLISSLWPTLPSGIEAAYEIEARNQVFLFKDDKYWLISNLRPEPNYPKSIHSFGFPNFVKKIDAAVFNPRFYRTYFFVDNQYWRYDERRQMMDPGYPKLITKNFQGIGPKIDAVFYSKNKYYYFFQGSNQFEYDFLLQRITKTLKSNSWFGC

**Q.** With O=C(CNS(=O)(=O)c1ccccc1)NO as the molecule, how does the Ki [1] read?
**A.** 4000 nM

**Q.** What about the Ki [2] of the same molecule?
**A.** 3400 nM

**Q.** And the Ki [3]?
**A.** 42 nM

**Q.** And the Ki [4]?
**A.** 62 nM

**Q.** And the Ki [5]?
**A.** 240 nM

**Q.** For COc1ccc(CCS(=O)(=O)NCC(=O)NO)cc1, which Ki [3] is on record?
**A.** 12 nM

**Q.** And the Ki [4]?
**A.** 10 nM

**Q.** And the Ki [5]?
**A.** 14 nM

**Q.** Which Ki [1] does the source give for O=C(NO)[C@@H]1CCCN1S(=O)(=O)CCc1ccc2c(c1)OCO2 here?
**A.** 6000 nM

**Q.** What about the Ki [2] of the same molecule?
**A.** 7000 nM

**Q.** And the Ki [3]?
**A.** 10 nM

**Q.** And the Ki [4]?
**A.** 5 nM

**Q.** What about the Ki [5] of the same molecule?
**A.** 13 nM

**Q.** What does the source list for O=C(CNS(=O)(=O)CCc1ccccc1)NO?
**A.** Ki [1]: 10700 nM; Ki [2]: 5700 nM; Ki [3]: 49 nM; Ki [4]: 23 nM; Ki [5]: 75 nM

**Q.** For O=C(NO)[C@H]1CCCN1S(=O)(=O)CCc1ccc(Oc2ccccc2)cc1, which Ki [3] is on record?
**A.** 10 nM

**Q.** What about the Ki [4] of the same molecule?
**A.** 5 nM

**Q.** What about the Ki [5] of the same molecule?
**A.** 98 nM

**Q.** What does the source list for O=C(CNS(=O)(=O)c1ccc(-c2ccccc2)cc1)NO?
**A.** Ki [1]: 5000 nM; Ki [2]: 365 nM; Ki [3]: 2 nM; Ki [4]: 2 nM; Ki [5]: 9 nM

**Q.** With O=C(CNS(=O)(=O)CCc1ccc2c(c1)OCO2)NO as the molecule, how does the Ki [1] read?
**A.** 18500 nM

**Q.** And the Ki [2]?
**A.** 19700 nM

**Q.** What about the Ki [3] of the same molecule?
**A.** 35 nM

**Q.** What about the Ki [4] of the same molecule?
**A.** 15 nM

**Q.** What about the Ki [5] of the same molecule?
**A.** 20 nM

**Q.** O=C(O)CNS(=O)(=O)CCc1ccc(-c2ccccc2)cc1 was tested. Which Ki [3] did it give?
**A.** 5 nM

**Q.** What about the Ki [4] of the same molecule?
**A.** 7 nM

**Q.** What about the Ki [5] of the same molecule?
**A.** 7 nM

**Q.** With O=C(O)CNS(=O)(=O)c1ccc(-c2ccccc2)cc1 as the molecule, how does the Ki [2] read?
**A.** 365 nM

**Q.** And the Ki [4]?
**A.** 18000 nM

**Q.** Which results are given for O=C(NO)[C@@H]1CCCN1S(=O)(=O)CCc1ccc(Cl)s1?
**A.** Ki [3]: 3 nM; Ki [4]: 9 nM; Ki [5]: 6 nM

**Q.** With COc1ccc(CCS(=O)(=O)N2CCC[C@H]2C(=O)NO)cc1 as the molecule, how does the Ki [3] read?
**A.** 1 nM

**Q.** What about the Ki [4] of the same molecule?
**A.** 1 nM

**Q.** What about the Ki [5] of the same molecule?
**A.** 4 nM

**Q.** Which Ki [3] does the source give for O=C(CNS(=O)(=O)CCc1ccc(Oc2ccccc2)cc1)NO here?
**A.** 19 nM

**Q.** What about the Ki [4] of the same molecule?
**A.** 10 nM

**Q.** What about the Ki [5] of the same molecule?
**A.** 32 nM

**Q.** Which Ki [3] does the source give for O=C(NO)C1CCCN1S(=O)(=O)CCc1ccc(-c2ccccc2)cc1 (single isomer, unassigned) here?
**A.** 1 nM

**Q.** What about the Ki [4] of the same molecule?
**A.** 2 nM

**Q.** And the Ki [5]?
**A.** 3 nM

**Q.** What does the source list for COc1ccc(S(=O)(=O)NCC(=O)NO)cc1?
**A.** Ki [1]: 4000 nM; Ki [4]: 20 nM

**Q.** How did the Ki [3] turn out when O=C(CNS(=O)(=O)CCc1ccc(Cl)s1)NO was run?
**A.** 6 nM

**Q.** What about the Ki [4] of the same molecule?
**A.** 6 nM

**Q.** What about the Ki [5] of the same molecule?
**A.** 37 nM

**Q.** With O=C(O)[C@@H]1CCCN1S(=O)(=O)c1ccc(Cl)s1 as the molecule, how does the Ki [3] read?
**A.** 175 nM

**Q.** And the Ki [4]?
**A.** 672 nM

**Q.** And the Ki [5]?
**A.** 275 nM

**Q.** How did the Ki [1] turn out when O=C(NO)[C@H]1CCCN1S(=O)(=O)CCc1ccccc1 was run?
**A.** 7000 nM

**Q.** And the Ki [2]?
**A.** 1800 nM

**Q.** And the Ki [3]?
**A.** 14 nM

**Q.** And the Ki [4]?
**A.** 16 nM

**Q.** What about the Ki [5] of the same molecule?
**A.** 43 nM

**Q.** What does the source list for O=C(O)CNS(=O)(=O)CCc1ccc(Cl)s1?
**A.** Ki [3]: 323 nM; Ki [4]: 272 nM; Ki [5]: 364 nM
